Measured values from different studies.
Protocols differ between the studies behind these lines.
Target: Casein kinase II subunit alpha' (CSNK2A2, Homo sapiens, UniProt P19784)

Cn1cc(-c2cc(F)cc(N3CCn4c(cc5c4CCCC5)C3=O)c2CO)cc(Nc2ccc(N3CCN(C4COC4)CC3)cn2)c1=O
inhibition (enzyme activity; inhibitor; 0.1 µM): 1%

COc1ncccc1-c1cnn2ccc(N3CCN(C(=O)OC(C)C)CC3)nc12
remaining binding (binding; competition with immobilised ligand; 1 µM): 62%

CN[C@@H]1C[C@H]2O[C@@](C)([C@@H]1OC)n1c3ccccc3c3c4c(c5c6ccccc6n2c5c31)C(=O)NC4
activity vs control (enzyme activity; inhibitor; 0.5 µM): 66.6%

C#Cc1n[nH]c2c(-c3cn([C@@H](C)c4ccccn4)c(=O)[nH]c3=O)cc(F)cc12
inhibition (enzyme activity; inhibitor; 0.1 µM): 3.3%

Cn1cc(-c2cccc(N3CCc4c(sc5c4CC(C)(C)C5)C3=O)c2CO)cc(Nc2ccncn2)c1=O
inhibition (enzyme activity; inhibitor; 1 µM): 4%

Nc1ncc(-c2nc(N3CCOCC3)nc(N3CCOCC3)n2)c(C(F)F)n1
remaining binding (binding; competition with immobilised ligand; 10 µM): 69%

O=c1[nH]c2ccccc2n1C1CCN(Cc2ccc(-c3[nH]c4cc5ncnc5cc4nc3-c3ccccc3)cc2)CC1
remaining signal (cell-free assay; 0.5 µM): 101%

Cn1cncc1[C@@](O)(COc1ccc(C#N)cc1-c1ccc(OC(F)(F)F)cc1)c1ccc(C#N)cc1
remaining binding (cell-free assay; competition with immobilised ligand; 1 µM): 100%

C#Cc1n[nH]c2c(-c3cn([C@@H](C)c4ccccc4)c(=O)[nH]c3=O)cc(F)cc12
inhibition (enzyme activity; inhibitor; 0.1 µM): 1.5%

Cc1nn(C)cc1-c1nc2c(N3CCN(Cc4ccc(Cl)cc4)CC3)c(Cl)cnc2[nH]1
remaining binding (binding; competition with immobilised ligand; 1 µM): 67%
